Laboratory results reported in the M2OR odorant receptor database.

Molecular target: T1, OR1A1 (Homo sapiens) (UniProt Q9P1Q5)
T1 sequence (whole entry): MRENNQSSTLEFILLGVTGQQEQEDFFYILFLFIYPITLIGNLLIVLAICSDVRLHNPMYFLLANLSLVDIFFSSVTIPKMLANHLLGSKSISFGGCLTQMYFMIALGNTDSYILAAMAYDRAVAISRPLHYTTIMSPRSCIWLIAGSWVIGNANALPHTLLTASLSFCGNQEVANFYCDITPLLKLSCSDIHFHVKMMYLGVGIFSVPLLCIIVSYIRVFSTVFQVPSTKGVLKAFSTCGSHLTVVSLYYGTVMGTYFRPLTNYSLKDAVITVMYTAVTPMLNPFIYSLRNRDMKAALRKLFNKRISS
Details: stereoisomer not certain
Outline: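 Each receptor–molecule pair is labelled responsive or non-responsive (inactive) according to whether the original authors judged the measured signal statistically different from baseline. The data were taken from the main text and supplementary material of published papers and checked for typos and inconsistencies. Assay methods differed by source, with transient luciferase assays in mammalian cell lines being common.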
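Further: active if original authors judged signal statistically different from baseline.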

Row | SMILES | odorant receptor agonist call
1 | CC1CCC(C(C)C)C(=O)C1 (configuration not stated) | active
2 | Cc1cccc(O)c1 | inactive
